What all share (type): functional, organism-based
For assay [1], the system named is Enterococcus faecalis. As to the kind of experiment: Induction of transfer of plasmid pMG2200 in Enterococcus faecalis JH2SS at 100 ng/ml. The gist of the method:
(§1)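 Donor E. faecalis JH2SS carrying pMG2200 and pAM714 was exposed for 2 h to a synthetic pheromone (cCF10 or cAD1, 100 ng/ml) to induce aggregation-mating. A short 10-min mating with recipient FA2-2 followed. Transfer frequency was scored as transconjugants per donor cell at the end of mating.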

The test system of assay [2] is Enterococcus faecalis. As to the kind of experiment: Induction of aggregation of Enterococcus faecalis JH2SS harboring pMG2200 at 100 ng/ml. The gist of the method:
(§2)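 Donor E. faecalis JH2SS carrying the plasmid, exposed 2 h to synthetic pheromone (cAD1, cPD1, cCF10, cOB1 or cAM373 at 100 ng/ml) or to FA2-2 culture filtrate. Aggregation (clumping) of cells scored visually afterwards. A short 10-min mating with FA2-2 followed induction.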

Assay [3] relates to Enterococcus faecalis. As to the kind of experiment: Induction of transfer of plasmid pAM714 in Enterococcus faecalis JH2SS at 100 ng/ml. The gist of the method:
as §1

Assay [4] has as its system Enterococcus faecalis. The assay can be described thus: Induction of aggregation of Enterococcus faecalis JH2SS harboring pMG2201 at 100 ng/ml. The gist of the method:
as §2

The source made the active and inactive calls. No cut-off for these calls is given here. Residues, ends and D or L forms follow the SMILES beside them.

`CC(C)C[C@H](NC(=O)[C@H](CO)NC(=O)[C@H](Cc1ccccc1)NC(=O)[C@@H](N)CC(C)C)C(=O)N[C@H](C(=O)N[C@@H](CC(C)C)C(=O)N[C@@H](C)C(=O)NCC(=O)O)C(C)C` (H-LFSLVLAG-OH): the outcome in assay [1] and in assay [2] was inactive. In addition, the result in assay [3] and in assay [4] was Active.

On to `CC(C)C[C@H](NC(=O)[C@@H](NC(=O)[C@@H](NC(=O)[C@@H](N)CC(C)C)C(C)C)[C@@H](C)O)C(=O)N[C@H](C(=O)N[C@@H](Cc1ccccc1)C(=O)N[C@H](C(=O)O)C(C)C)C(C)C` (H-LVTLVFV-OH), for which the result in assay [1] and in assay [2] was Active. Further, the result in assay [3] and in assay [4] was inactive.
